Screening results: PubChem BioAssay, several laboratories
BaF3 tox: counter-screen for JAK2V617F inhibitors: parental Ba/F3 viability inhibitors | inhibition, % at 5.6 µM | CellTiter-Glo ATP luminescence | actives 1.1% (n = 220,000) | AID 1486;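 active = inhibition above a per-campaign cutoff, the mean inhibition of all tested compounds plus 3 SD, cut at about 27% in these data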;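 note: 0% = DMSO wells and 100% = JAK Inhibitor I control wells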
MT stabilize HCS: microtubule stabilization, imaging screen. HeLa tubulin immunostaining HCS, 24 h; share of cells brighter than vehicle mean+2SD. % tubulin-high responders, % at 10 µM. actives 0.83% (n = 200,000);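 active = plate Z-score above 3 for both tubulin-high and condensed-nucleus cell shares, with cell loss under 80%, at 10 µM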;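 note: anti alpha tubulin signal scored within the nucleus-defined area of each cell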
Ba/F3 V617F tox: loss of viability in JAK2V617F-driven Ba/F3 cells. Ba/F3 EpoR-JAK2V617F viability, ATP luminescence. inhibition, % at 5.6 µM. actives 1.1% (n = 220,000). AID 1446;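 active = inhibition above the campaign mean plus 3 SD over all tested compounds, cut at about 24% in these data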;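 note: cytokine-independent growth of Ba/F3 cells driven by EpoR plus mutant JAK2; 0% = DMSO-treated cells and 100% = JAK inhibitor I control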
b-catenin transl: alters nuclear translocation of beta-catenin in HeLa cells | nuclear translocation activity, % at 5 µM | actives 0.3% (n = 190,000) | immunofluorescence imaging;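 active = nuclear translocation activity above 50% at 5 µM, with a well cell count of 50 or more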;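 note: per-cell ratio of nuclear to cytoplasmic median beta-catenin stain intensity; plate controls were DMSO negative control for no effect and GSK-3 inhibitor IX positive control for full effect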
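Technique: fluorescence imaging of beta-catenin antibody stain plus DAPI / Material: human HeLa cell line / Incubation: compound treatment 24 h, 37°C, 5% CO2 / Read-out basis: % activation of per-cell nuclear versus cytoplasmic median beta-catenin signal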
APP transl inh: APP translation inhibition | SH-SY5Y APP 5'UTR-luciferase reporter, luminescence | inhibition, % at 2 µM | actives 0.82% (n = 190,000);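 active = inhibition above a set limit, derived from the sample mean plus 3 SD, cut at about 45% in these data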
Lmaj promast: reduces viability of Leishmania major promastigotes | resazurin fluorescence viability | inhibition, % at 10 µM | actives 9% (n = 200,000) | AID 1063; in the data active = inhibition above about 50%;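 note: promastigotes grown with compound for 44 hours at 28 °C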
Starred values were filed as active, the others as inactive; . = no result given. An excerpt weighted towards active compounds, which were near 9.6% of everything screened.

SMILES	BaF3 tox	MT stabilize HCS	Ba/F3 V617F tox	b-catenin transl	APP transl inh	Lmaj promast
O=C(c1ccc(S(=O)(=O)Cc2cc(F)ccc2F)c([N+](=O)[O-])c1)N1CCCCC1	3	2	-1	-2	-5	78*
O=C1CCN(Cc2ccccc2)CCN1CCO	.	.	.	0	.	.
COc1ccc(CCNC(=S)Nc2cccc3ccccc23)cc1	7	5	4	.	-17	85*
Cc1cc2nc(-c3ccc(SCc4ccc(C(=O)O)cc4)nc3)[nH]c2cc1C	5	18*	-1	12	-89	7
COC(=O)c1ccc(NC(=O)C(OC)c2ccccc2)cc1 (configuration not stated)	3	9	-1	1	-16	-3
CN(c1nc2ccccc2n2c(C3CC3)nnc12)S(=O)(=O)c1ccccc1	1	.	-2	2	.	.
Cc1n[nH]c(C)c1CCC(=O)N/N=C/c1cccs1	-3	.	3	0	.	.
O=C(/C=C/Nc1nccs1)C(F)(F)Cl	-1	2	-4	1	-30	5
Cc1cc(/C=N\NC(=O)CC(=O)NC2CCCCC2)c(C)n1-c1cccc(Cl)c1Cl	0	6	-3	0	-9	95*
COc1ccc(C)cc1S(=O)(=O)Nc1cccc(C)c1	1	3	-1	5	-2	23
COc1ccc2cnn(CCOc3ccccc3)c(=O)c2c1OC	2	3	5	-1	-176	87*
N#CC1=C(N)N(c2ccccc2)C(c2ccccc2)C1(C#N)C#N (configuration not stated)	10	2	2	0	-2	13
O=C(Nc1ccc([N+](=O)[O-])cc1Br)c1cc2ccccc2nc1Cl	-3	.	-7	-1	.	.
O=C(NCCSCc1c(F)cccc1Cl)c1ccc(CN2CCOCC2)cc1	7	3	3	-1	-3	80*
Cn1c(N)c(C(=O)COC(=O)C2(c3ccccc3F)CCCC2)c(=O)n(C)c1=O	14	3	-4	-6	-8	79*
c1ccc(Oc2cccc(OCCCCSc3ncccn3)c2)cc1	-1	2	-3	-1	22	1
O=S(=O)(NCc1ccc2c(c1)OCO2)c1cccc2cccnc12	6	3	0	-2	11	92*
CCN(CC)S(=O)(=O)c1ccc(N2CCOCC2)c(NC(=O)Cc2ccccc2)c1	11	4	3	-2	0	4
CC1CCN(c2c(NCC3CCC(C(=O)NCCC4=CCCCC4)CC3)c(=O)c2=O)CC1 (configuration not stated)	3	.	5	0	.	.
O=C(c1ccccc1)c1c[nH]c(C(=O)NNc2ccccc2)c1	1	5	-2	-4	-3	89*
COc1cc(OC)cc(-c2nc3ccccc3c(=O)n2OC(=O)c2ccc(Br)cc2)c1	9	1	1	-2	-24	50*
Fc1ccc(NC(=S)N2CCCN(c3ccc(C(F)(F)F)cn3)CC2)c(F)c1	33*	.	35*	0	.	.
CC(C)CNC(=O)c1cccc(NC(=O)COc2cccc([N+](=O)[O-])c2)c1	7	5	-1	2	11	6
COc1ccc(C(=O)CSc2nnc(CC(=O)Nc3ccccc3OC)n2C)cc1	6	2	2	0	6	-1
O=C(O)[C@@H]1[C@@H]2C[C@@H]2CN1c1ncccc1[N+](=O)[O-]	3	5	2	0	2	-7
O=C1c2ccccc2C(=O)c2c1ccc(C(=O)N1CCCCC1)c2NCCO	0	2	-2	-2	3	3
COc1ccc(CC2(CO)CCN(Cc3cc4ccccc4o3)CC2)cc1	5	4	2	1	-4	79*
CCN1CCN(CCNC(=O)C2CCCN(Cc3nc(-c4cccc(Cl)c4)oc3C)C2)CC1 (configuration not stated)	3	4	0	.	.	94*
CCOc1ccccc1CNCCO	1	2	-2	0	-13	-3
